Apaf1 activ: human Apaf-1 activation | Apaf-1 apoptosome caspase-3 activation, DEVD-Rh110 fluorescence; active compounds read low | activity change, negative = activation, % at 20 µM | hit rate 0.31% among 330,000;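 active means activity change at or below -40% at 20 µM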
Target sequence (O14727 whole entry, looked up): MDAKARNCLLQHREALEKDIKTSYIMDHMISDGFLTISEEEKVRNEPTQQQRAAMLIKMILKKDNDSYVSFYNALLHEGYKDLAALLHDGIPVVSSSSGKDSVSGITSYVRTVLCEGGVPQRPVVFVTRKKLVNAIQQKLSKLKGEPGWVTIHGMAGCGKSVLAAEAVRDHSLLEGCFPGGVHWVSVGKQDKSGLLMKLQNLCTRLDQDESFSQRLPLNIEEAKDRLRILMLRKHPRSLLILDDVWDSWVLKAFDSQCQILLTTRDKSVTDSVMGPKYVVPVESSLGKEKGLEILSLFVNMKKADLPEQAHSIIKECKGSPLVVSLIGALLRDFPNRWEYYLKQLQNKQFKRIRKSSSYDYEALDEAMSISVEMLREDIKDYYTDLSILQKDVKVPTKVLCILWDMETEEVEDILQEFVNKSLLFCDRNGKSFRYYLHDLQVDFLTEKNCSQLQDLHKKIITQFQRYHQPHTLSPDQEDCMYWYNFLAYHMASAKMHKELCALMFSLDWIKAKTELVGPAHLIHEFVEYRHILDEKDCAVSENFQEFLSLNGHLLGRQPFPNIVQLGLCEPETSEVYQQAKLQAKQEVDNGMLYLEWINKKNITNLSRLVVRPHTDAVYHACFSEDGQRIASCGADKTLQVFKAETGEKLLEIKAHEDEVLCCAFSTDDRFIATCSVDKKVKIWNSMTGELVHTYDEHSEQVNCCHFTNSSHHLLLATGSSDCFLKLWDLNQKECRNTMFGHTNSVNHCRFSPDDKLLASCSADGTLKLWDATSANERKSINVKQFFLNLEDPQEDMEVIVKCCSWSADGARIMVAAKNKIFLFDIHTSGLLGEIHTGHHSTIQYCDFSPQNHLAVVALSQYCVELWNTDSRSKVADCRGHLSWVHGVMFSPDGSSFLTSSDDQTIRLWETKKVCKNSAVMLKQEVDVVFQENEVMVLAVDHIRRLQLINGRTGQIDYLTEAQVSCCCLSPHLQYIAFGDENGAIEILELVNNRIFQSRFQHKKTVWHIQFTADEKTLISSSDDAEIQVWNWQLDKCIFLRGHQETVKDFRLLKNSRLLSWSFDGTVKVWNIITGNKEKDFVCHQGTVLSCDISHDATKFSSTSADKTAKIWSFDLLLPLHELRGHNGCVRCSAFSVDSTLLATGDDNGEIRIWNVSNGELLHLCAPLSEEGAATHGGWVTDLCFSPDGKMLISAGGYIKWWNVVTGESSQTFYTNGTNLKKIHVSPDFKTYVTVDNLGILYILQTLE
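Schedule: 30 min preincubation, 50 min reaction, room temperature / System: biochemical Apaf-1 apoptosome reconstitution / Medium: 20 mM HEPES pH 7.5 with CHAPS, BSA / Evaluation: Caspase-3 cleavage activity downstream of Apaf-1 activation / Detection: Caspase-3-released Rh110 fluorescence, 540 nm emission, 480 nm excitation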
Rh110 interf act: Rh110 signal interference in Apaf-1 activator counter-screen; shares compounds with Apaf1 activ; Rh110 fluorescence interference, quenched caspase reaction, Ex480/Em540; fluorescence interference (activity change), % at 20 µM, hits read low; 980 tested, under 10 active; AID 504616;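 active means mean activity change at or below -40% when tested at 20 µM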
Apaf-1 act conf: confirmation of human Apaf-1 activators. shares compounds with Apaf1 activ. reconstituted apoptosome caspase-3 activity, DEVD-Rh110 fluorescence; active compounds read low. activity change, negative = activation, % at 20 µM. hit rate 5% among 980;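 active means mean activity change at or below -40%, meaning activation of 40% or more, at 20 µM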
Apaf1 act interf: Apaf-1 activator counter-screen fluorescence artifact. AID 588592. shares compounds with Apaf1 activ. EC50, µM. fluorescence interference counterscreen, Apaf-1 activator assay. 55 tested, under 10 active; call rule not given here
Starred values were filed as active, the others as inactive; x = no result given. Only a sample is shown.

SMILES	Apaf1 activ	Rh110 interf act	Apaf-1 act conf	others
COc1ccc(-c2sc3cc4c(cc3c2-c2ccc(OCCN3CCCCC3)cc2)OCO4)cc1	59.4	x	x
O=C(COC(=O)c1cccc(Cl)c1)NCCN1C(=O)CSC1=O	-46.3*	3.5	3.1
CC1=NN(c2ccccc2)C(=O)/C1=C/c1cc2cc(C)ccc2nc1N1CCCCC1	94.2	x	x
CSc1nc2c(c(=O)[nH]c(=O)n2C)n1Cc1ccccc1	-47.5*	3.4	13.0
CC1=NN(c2ccc(C(F)(F)F)cn2)C(=O)C1	62.0	x	x
C#CCOCCOCCOCCNc1nc(N2CCN(C(=O)CCCCCCCCCCNC(=O)[C@@H](CCSC)n3cc(CCO)nn3)CC2)nc(N2CCN(C(=O)CCCCCCCCCCNC(=O)[C@H](CCCN=C(N)N)n3cc(C[C@@H](C)CC)nn3)CC2)n1	62.0	x	x
CC(C)CC(=O)N[C@H](C(=O)N[C@H](C(=O)N[C@@H](CC(C)C)[C@@H](O)CC(=O)N[C@@H](C)C(=O)N[C@@H](CC(C)C)[C@@H](O)CC(=O)O)C(C)C)C(C)C	-239.3*	-233.5*	11.0
O=C(Cn1cc2c(n1)CCCC2)NCCCN1CCCC1	41.0	x	x
CN1CCN(c2ccc(-c3cccc(NC(=O)COc4ccccc4)c3)nn2)CC1	46.6	x	x
CC1=CC(=Nc2c(C)n(C)n(-c3ccccc3)c2=O)C=CC1=O	43.1	x	x
COc1cc(/C=C2/C(=O)N(c3ccccc3)N=C2C)ccc1OS(=O)(=O)c1ccccc1	95.0	x	x
CCOC(=O)c1c(C)c2c(=O)[nH]cnc2n1-c1ccccc1	57.5	x	x
CCOC(=O)C(=O)Nc1cc(Cl)ccc1C	-54.4*	10.5	10.0
Cc1cccc(N2CCN(C(=O)c3ccc4nc(-c5ccco5)c(-c5ccco5)nc4c3)CC2C)c1 (centres undefined)	60.1	x	x
CCCCn1c(N)c(N(CC)C(=O)CN2C(=O)NC(C)(c3ccccc3)C2=O)c(=O)[nH]c1=O (centres undefined)	-440.7*	8.5	10.5
COc1cccc(NC(=S)Nc2cccc3ccccc23)c1	93.8	x	x
COc1ccccc1-c1c(C#N)c(N)nc2c1CCc1ccccc1-2	96.3	x	x
O=C(NCCC(=O)N1CCN(c2cccc(Cl)c2)CC1)c1ccc(Br)cc1	43.9	x	x
COc1ccc2ccccc2c1C1CC(=O)N2CN(Cc3ccco3)CSC2=C1C#N (centres undefined)	51.7	x	x
CSc1nncc(/C(C)=N\Nc2ccccc2)n1	70.4	x	x
C/C(=N\NC(=O)c1ccc(NS(=O)(=O)c2cccs2)cc1)c1ccc(Cl)cc1	-45.8*	0.6	14.4
Oc1cccc2c(NC(=S)Nc3ccc(OC(F)F)cc3)cccc12	65.3	x	x
CCOc1ccccc1OCCC(=O)NNC(=O)Cn1nc(C)cc1C	-81.5*	5.4	9.4
CC(CNc1ccccc1O)C(=O)O (centres undefined)	-165.1*	4.3	-81.3*	Apaf1 act interf=>100
CCOC(=O)c1cnc2ccc(C)cc2c1Nc1ccc(N2CCOCC2)cc1	41.1	x	x
SMILES	Apaf1 activ	Rh110 interf act	Apaf-1 act conf	others
COc1cc(CNc2ccc(O)cc2)cc(Br)c1OCc1ccccc1F	95.7	x	x
COc1cccc(/C=N/NC(=O)CCn2nnc3ccccc32)c1	-69.6*	1.0	5.8
O=C1CCC(C(=O)OCC(=O)N2N=C3/C(=C/c4ccccc4)CCCC3C2c2ccccc2)N1 (centres undefined)	43.5	x	x
O=C(O)c1ccc2nc(-c3ccco3)c(-c3ccco3)nc2c1	61.7	x	x
Cc1cc(Nc2cccc(Cl)c2)nc(NCc2ccccc2)n1	43.0	x	x
Cn1c(=O)nc2n(Cc3ccccc3)c3ccccc3cc-2c1=O	-172.3*	2.4	14.2
CC(C)NS(=O)(=O)c1ccc(OCC(=O)N(C)Cc2ccccc2)cc1	-555.1*	8.4	17.5
COc1cc(/C=C2\C(=O)N(CCC#N)N=C2C)c(Br)cc1OC(C)C	78.5	x	x
Cc1[nH]n(-c2ccccc2)c(=O)c1N=Nc1cccc(S(=O)(=O)N2CCOCC2)c1	45.7	x	x
CC1(C)S/C(=N/N=C/c2ccco2)NC1=O	-61.3*	14.2	17.2
O=C(NCCNc1ccc2ccccc2c1)c1cccn2c(=O)c3sccc3nc12	50.8	x	x
CCN1CCN(Cc2ccc(NC(=O)c3cc(NC(=O)C(=O)c4c[nH]c5ccccc45)cc(OC)c3)cc2C(F)(F)F)CC1	41.5	x	x
Cc1[nH]n(-c2ccccc2)c(=O)c1C(C[N+](=O)[O-])c1ccccc1Cl (centres undefined)	79.1	x	x
C#CCOCCOCCOCCNc1nc(N2CCN(C(=O)CCCCCCCCCCNC(=O)Cn3cc(C[C@@H](C)O)nn3)CC2)nc(N2CCN(C(=O)CCCCCCCCCCNC(=O)[C@H](CCCCN)n3cc(C[C@@H](C)CC)nn3)CC2)n1	70.5	x	x
CCCN(CC(=O)Nc1ccccc1C)C(=O)C1CCCN(C(=O)c2ccc(Cl)cc2)C1 (centres undefined)	48.4	x	x
COc1ccc(C[C@H]2CN3C(=NC[C@@H]3Cc3ccccc3)N2CCNC(=O)c2ccc(C)c(Br)c2)cc1	64.9	x	x
Nc1ccn([C@H]2C[C@H](O)[C@@H](CO)O2)c(=O)n1	-5.8	x	x
Cn1c(=O)c2c(nc(CN3CCc4ccccc4C3)n2Cc2cccc(Cl)c2)n(C)c1=O	51.4	x	x
COc1ccc(C(=O)c2c(C(F)(F)F)oc3c2C(=O)c2ccccc2C3=O)cc1	78.6	x	x
Cc1cc(N2CCN(c3ccc([N+](=O)[O-])c4cccnc34)CC2)c2ccccc2n1	60.2	x	x
CN(C)CCOc1ccc(-c2c(-c3ccccc3)sc3ccccc23)cc1	77.5	x	x
COc1ccccc1N1CCN(C(c2cccs2)C(C)NS(=O)(=O)c2ccccc2)CC1 (centres undefined)	55.4	x	x
COc1ccc(-c2[nH]nc3oc(=O)cc(C)c23)cc1	-135.4*	6.7	16.3
COc1cc2nc(Nc3ccc(C)c(Cl)c3)nc(N)c2cc1OC	45.1	x	x
CC[C@]12c3[nH]c4ccc(OC)cc4c3CCN1C(=O)C(CC(=O)NC/C=C(\C)CCC=C(C)C)C[C@@H]2C(=O)N1CCN(C(=O)c2ccco2)CC1 (some centres undefined)	40.2	x	x
SMILES	Apaf1 activ	Rh110 interf act	Apaf-1 act conf	others
Cc1ccc(C(=O)NC(=S)Nc2cccc3nsnc23)cc1	58.9	x	x
CCN(c1ccccc1)S(=O)(=O)c1cccc(C(=O)NCCN2CCOCC2)c1	43.8	x	x
NC(N)=N/N=C/c1ccc(OCc2ccccc2Cl)cc1	42.9	x	x
CN(C)CCCN(C(=O)c1ccco1)c1nc2ccc(F)cc2s1	-98.5*	5.6	9.8
Cc1ccc(NC2=C(NCCO)C(=O)c3ccccc3C2=O)cc1	78.1	x	x
COc1cccc(CN(C)C(=O)c2ccc(C)c(S(=O)(=O)N3CCCCC3)c2)c1	40.1	x	x
CC(=O)c1ccc(NC(=O)c2noc(C(C)C)c2[N+](=O)[O-])cc1	-127.1*	5.1	-3.7
CCN(CC)c1ccc(S(=O)(=O)N2CCCCC2)cc1NC(=O)C1CSC2(C)CCC(=O)N12 (centres undefined)	51.0	x	x

Bioassay records from PubChem.
